Results from ChEMBL document CHEMBL1921722, “In vitro and in vivo evaluation of select kahalalide F analogs with antitumor and antifungal activities” (Bioorg Med Chem, 2011).
Activity calls are given as the source filed them.

Tests used:
[1] = test system: SK-OV-3; test: Cytotoxicity against human SKOV3 cells by sulforhodamine B assay; type: functional
How it was run: (§1)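 NCI Developmental Therapeutics Program 60-cell-line human tumor panel screen, run at NCI. A single-concentration pre-screen was followed by a five-concentration dose-response in 10-fold steps. GI50 is the concentration that reduces growth of treated cells to half that of untreated control cells. TGI is the concentration that completely halts growth.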

[2] = test system: HT-29; test: Cytotoxicity against human HT-29 cells by sulforhodamine B assay; type: functional
How it was run: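 Run by the NCI Developmental Therapeutics Program on its 60-line human tumour cell panel using the standard procedure. Compounds went through a single-concentration prescreen first, and those active by NCI criteria went on to a five-concentration growth-inhibition test. GI50 is the concentration that cuts growth of treated cells to half that of untreated control cells.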

[3] = test system: UACC-62; test: Cytotoxicity against human UACC62 cells assessed as cell growth at 800 nM by sulforhodamine B assay relative to control; type: functional; settings: read-out: Activity
[4] = test system: HCT-116; test: Cytotoxicity against human HCT116 cells assessed as cell growth at 8 uM by sulforhodamine B assay relative to control; type: functional; settings: read-out: Activity
[5] = test system: PC-3; test: Cytotoxicity against human PC3 cells assessed as cell growth at 800 nM by sulforhodamine B assay relative to control; type: functional; settings: read-out: Activity
[6] = test system: RPMI-8226; test: Cytotoxicity against human RPMI8226 cells assessed as cell growth at 8 nM by sulforhodamine B assay relative to control; type: functional; settings: read-out: Activity
[7] = test system: EKVX; test: Cytotoxicity against human EKVX cells assessed as cell growth at 80 nM by sulforhodamine B assay relative to control; type: functional; settings: read-out: Activity
[8] = test system: RXF 393; test: Cytotoxicity against human RXF393 cells assessed as cell growth at 8 nM by sulforhodamine B assay relative to control; type: functional; settings: read-out: Activity
[9] = test system: TK-10; test: Cytotoxicity against human TK10 cells assessed as cell growth at 800 nM by sulforhodamine B assay relative to control; type: functional; settings: read-out: Activity
[10] = test system: SK-MEL-28; test: Cytotoxicity against human SK-MEL-28 cells assessed as cell growth at 80 uM by sulforhodamine B assay relative to control; type: functional; settings: read-out: Activity
[11] = test system: OVCAR-8; test: Cytotoxicity against human OVCAR8 cells assessed as cell growth at 80 nM by sulforhodamine B assay relative to control; type: functional; settings: read-out: Activity
[12] = test system: COLO 205; test: Cytotoxicity against human COLO205 cells assessed as cell growth at 8 nM by sulforhodamine B assay relative to control; type: functional; settings: read-out: Activity
How it was run: (§2)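 Run at NCI in the DTP 60-cell-line human tumor panel by standard procedure. Compounds were first screened at a single concentration, then tested at five tenfold-spaced concentrations. GI50 is the concentration reducing treated-cell growth to half that of untreated controls; TGI is the concentration completely halting growth.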

[13] = test system: SW-620; test: Cytotoxicity against human SW620 cells assessed as cell growth at 80 nM by sulforhodamine B assay relative to control; type: functional; settings: read-out: Activity
[14] = test system: SNB-75; test: Cytotoxicity against human SNB75 cells assessed as cell growth at 80 uM by sulforhodamine B assay relative to control; type: functional; settings: read-out: Activity
[15] = test system: SK-MEL-2; test: Cytotoxicity against human SK-MEL-2 cells assessed as cell growth at 8 nM by sulforhodamine B assay relative to control; type: functional; settings: read-out: Activity
[16] = test system: HCT-15; test: Cytotoxicity against human HCT15 cells assessed as cell growth at 80 uM by sulforhodamine B assay relative to control; type: functional; settings: read-out: Activity
[17] = test system: TK-10; test: Cytotoxicity against human TK10 cells assessed as cell growth at 8 uM by sulforhodamine B assay relative to control; type: functional; settings: read-out: Activity
[18] = test system: M14; test: Cytotoxicity against human M14 cells assessed as cell growth at 800 nM by sulforhodamine B assay relative to control; type: functional; settings: read-out: Activity
[19] = test system: A498; test: Cytotoxicity against human A498 cells assessed as cell growth at 80 uM by sulforhodamine B assay relative to control; type: functional; settings: read-out: Activity; how it was run: as §2
[20] = test system: Malme-3M; test: Cytotoxicity against human MALME-3M cells assessed as cell growth at 8 nM by sulforhodamine B assay relative to control; type: functional; settings: read-out: Activity
[21] = test system: LOX IMVI; test: Cytotoxicity against human LOXIMVI cells assessed as cell growth at 8 nM by sulforhodamine B assay relative to control; type: functional; settings: read-out: Activity
[22] = test system: UACC-257; test: Cytotoxicity against human UACC257 cells assessed as cell growth at 800 nM by sulforhodamine B assay relative to control; type: functional; settings: read-out: Activity
[23] = test system: UACC-257; test: Cytotoxicity against human UACC257 cells assessed as cell growth at 80 nM by sulforhodamine B assay relative to control; type: functional; settings: read-out: Activity
[24] = test system: MDA-MB-231; test: Cytotoxicity against human MDA-MB-231 cells assessed as cell growth at 80 uM by sulforhodamine B assay relative to control; type: functional; settings: read-out: Activity
[25] = test system: Hs-578T; test: Cytotoxicity against human Hs578T cells assessed as cell growth at 80 uM by sulforhodamine B assay relative to control; type: functional; settings: read-out: Activity
[26] = test system: SF-539; test: Cytotoxicity against human SF539 cells by sulforhodamine B assay; type: functional; settings: for TGI: read-out: pTGI (converted); how it was run: as §1
[27] = test system: SF-295; test: Cytotoxicity against human SF295 cells assessed as cell growth at 80 uM by sulforhodamine B assay relative to control; type: functional; settings: read-out: Activity
[28] = test system: OVCAR-4; test: Cytotoxicity against human OVCAR4 cells assessed as cell growth at 8 uM by sulforhodamine B assay relative to control; type: functional; settings: read-out: Activity
[29] = test system: PC-3; test: Cytotoxicity against human PC3 cells assessed as cell growth at 80 nM by sulforhodamine B assay relative to control; type: functional; settings: read-out: Activity
[30] = test system: UACC-257; test: Cytotoxicity against human UACC257 cells by sulforhodamine B assay; type: functional; how it was run: as §1
[31] = test system: MDA-MB-435; test: Cytotoxicity against human MDA-MB-435 cells assessed as cell growth at 8 nM by sulforhodamine B assay relative to control; type: functional; settings: read-out: Activity
[32] = test system: RXF 393; test: Cytotoxicity against human RXF393 cells by sulforhodamine B assay; type: functional; settings: for TGI: read-out: pTGI (converted); how it was run: as §1
[33] = test system: NCI/ADR-RES; test: Cytotoxicity against human NCI/ADR-RES cells by sulforhodamine B assay; type: functional; settings: for TGI: read-out: pTGI (converted); how it was run: as §1
[34] = test system: HT-29; test: Cytotoxicity against human HT-29 cells assessed as cell growth at 8 nM by sulforhodamine B assay relative to control; type: functional; settings: read-out: Activity
[35] = test system: IGROV-1; test: Cytotoxicity against human IGROV1 cells assessed as cell growth at 80 nM by sulforhodamine B assay relative to control; type: functional; settings: read-out: Activity
[36] = test system: SW-620; test: Antitumor activity against human SW620 cells xenografted in mouse assessed as tumor cell killing at 4.7 mg/kg, ip qd for 4 days by MTT assay; type: functional, organism-based; design: dose 4.7 mg/kg
How it was run: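 Hollow-fiber assay in mice. Tumor lines were grown in RPMI-1640 with 10% FBS and 2 mM glutamine. Cells at 2 × 10^6 cells/ml were loaded into 1 mm PVDF fibers (500,000 Da cutoff), heat-sealed at 2 cm and held 24–48 h at 37 °C, 5% CO2 before implantation. Compound was given IP. Fibers were collected the day after the fourth treatment for MTT (OD 540 nm, group means). A ≥50% cut in percent net growth versus vehicle counted as positive.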

C/C=C1\NC(=O)[C@H](Cc2ccccc2)NC(=O)[C@@H](C(C)C)NC(=O)[C@@H]([C@@H](C)CC)NC(=O)[C@H](NC(=O)[C@H](NC(=O)[C@H](CCCNCc2ccc(N3CCOCC3)cc2)NC(=O)[C@H]2CCCN2C(=O)[C@H](NC(=O)[C@@H](NC(=O)[C@@H](NC(=O)[C@H](NC(=O)CCCC(C)C)C(C)C)[C@@H](C)O)C(C)C)C(C)C)[C@@H](C)CC)[C@@H](C)OC(=O)[C@H](C(C)C)NC1=O
GI50 ([1]; read-out: GI50): 0.178 µM | TGI ([1]; read-out: TGI): 0.415 µM | GI50 ([1]; read-out: pGI50 (converted)): 0.178 µM | TGI ([1]; read-out: pTGI (converted)): 0.417 µM | GI50 ([2]; read-out: GI50): 0.224 µM | GI50 ([2]; read-out: pGI50 (converted)): 0.224 µM | growth at 0.8 µM [3]: 100% | growth at 8 µM [4]: -66% | growth at 0.8 µM [5]: -51% | growth at 0.008 µM [6]: 111% | growth at 0.08 µM [7]: 98% | growth at 0.008 µM [8]: 111% | growth at 0.8 µM [9]: 104% | growth at 80 µM [10]: -13% | growth at 0.08 µM [11]: 98% | growth at 0.008 µM [12]: 103% | growth at 0.08 µM [13]: 99% | growth at 80 µM [14]: -7% | growth at 0.008 µM [15]: 105% | growth at 80 µM [16]: -45% | growth at 8 µM [17]: -77% | growth at 0.8 µM [18]: 102% | growth at 80 µM [19]: -91% | growth at 0.008 µM [20]: 100% | growth at 0.008 µM [21]: 95% | growth at 0.8 µM [22]: 93% | growth at 0.08 µM [23]: 103% | growth at 80 µM [24]: -43% | growth at 80 µM [25]: -40% | GI50 [26]: 1.29 µM | LC50 [26]: 4.57 µM | TGI [26]: 2.45 µM | growth at 80 µM [27]: -33% | growth at 8 µM [28]: -59% | growth at 0.08 µM [29]: 97% | GI50 ([30]; read-out: GI50): 1.34 µM | TGI ([30]; read-out: TGI): 2.65 µM | GI50 ([30]; read-out: pGI50 (converted)): 1.35 µM | TGI ([30]; read-out: pTGI (converted)): 2.63 µM | growth at 0.008 µM [31]: 103% | GI50 [32]: 1.58 µM | LC50 [32]: > 75.9 µM | TGI [32]: 3.55 µM | GI50 [33]: 1.41 µM | LC50 [33]: 21.4 µM | TGI [33]: 3.47 µM | growth at 0.008 µM [34]: 92% | growth at 0.08 µM [35]: 106% | Activity [36]: inactive

C/C=C1\NC(=O)[C@H](Cc2ccccc2)NC(=O)[C@@H](C(C)C)NC(=O)[C@@H]([C@@H](C)CC)NC(=O)[C@H](NC(=O)[C@H](NC(=O)[C@H](CCCNCc2ccc(F)c(C)c2)NC(=O)[C@H]2CCCN2C(=O)[C@H](NC(=O)[C@@H](NC(=O)[C@@H](NC(=O)[C@H](NC(=O)CCCC(C)C)C(C)C)[C@@H](C)O)C(C)C)C(C)C)[C@@H](C)CC)[C@@H](C)OC(=O)[C@H](C(C)C)NC1=O
LC50 [1]: 0.891 µM | GI50 ([1]; read-out: GI50): 0.173 µM | TGI ([1]; read-out: TGI): 0.37 µM | GI50 ([1]; read-out: pGI50 (converted)): 0.174 µM | TGI ([1]; read-out: pTGI (converted)): 0.372 µM | GI50 ([2]; read-out: GI50): 0.164 µM | GI50 ([2]; read-out: pGI50 (converted)): 0.162 µM | growth at 0.8 µM [3]: 93% | growth at 8 µM [4]: -100% | growth at 0.8 µM [5]: -54% | growth at 0.008 µM [6]: 128% | growth at 0.08 µM [7]: 97% | growth at 0.008 µM [8]: 103% | growth at 0.8 µM [9]: 101% | growth at 80 µM [10]: 1% | growth at 0.08 µM [11]: 103% | growth at 0.008 µM [12]: 99% | growth at 0.08 µM [13]: 97% | growth at 80 µM [14]: -19% | growth at 0.008 µM [15]: 98% | growth at 80 µM [16]: -78% | growth at 8 µM [17]: -71% | growth at 0.8 µM [18]: 101% | growth at 80 µM [19]: -100% | growth at 0.008 µM [20]: 108% | growth at 0.008 µM [21]: 96% | growth at 0.8 µM [22]: 88% | growth at 0.08 µM [23]: 101% | growth at 80 µM [24]: -89% | growth at 80 µM [25]: -30% | GI50 [26]: 1.29 µM | LC50 [26]: 4.37 µM | TGI [26]: 2.4 µM | growth at 80 µM [27]: -35% | growth at 8 µM [28]: -65% | growth at 0.08 µM [29]: 104% | LC50 [30]: 5.13 µM | GI50 ([30]; read-out: GI50): 1.28 µM | TGI ([30]; read-out: TGI): 2.55 µM | GI50 ([30]; read-out: pGI50 (converted)): 1.29 µM | TGI ([30]; read-out: pTGI (converted)): 2.57 µM | growth at 0.008 µM [31]: 109% | GI50 [32]: 1.35 µM | LC50 [32]: 6.31 µM | TGI [32]: 2.95 µM | GI50 [33]: 1.32 µM | LC50 [33]: 5.25 µM | TGI [33]: 2.63 µM | growth at 0.008 µM [34]: 100% | growth at 0.08 µM [35]: 107% | Activity [36]: inactive
